# TRPC4 agonist: opens the mouse TRPC4 cation channel | HEK293 TRPC4beta/mu-opioid, Fluo4 calcium fluorescence; stronger effect = higher value | B-score at 10 µM | hit rate 0.49% among 310,000 | AID 2237;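 active means B-score above 5 SD of library B-scores, and initial fluorescence ratio not above library mean plus 5 SD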;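 further: positive B-score marks a calcium rise read as TRPC4 activation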
#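 Material: TRPC4beta and mu-opioid receptor HEK293 stable cells | Incubation: 45 min room-temperature Fluo4 loading, 110 s read | Detection: Kinetic Fluo4 calcium fluorescence | Measure: Integrated baseline-normalised fluorescence ratio, converted to per-well B score | Benchmarks: Low control buffer alone, high control maximal DAMGO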
# TRPC6 inh: blocks the mouse TRPC6 cation channel; Q61143; HEK293-TRPC6, membrane potential dye, ACh-evoked depolarization; stronger effect = lower value; B-score at 10 µM; hit rate 1.1% among 310,000; AID 2553;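 active means B-score under library mean minus 3 SD, initial fluorescence not abnormally high, positive integrated signal ratio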;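 further: B-score derived from integrated fluorescence ratio over the kinetic read; more negative B-score means stronger inhibition of depolarization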
# TRPC6 act: activators of mouse TRPC6 channel; Q61143; HEK293-TRPC6 membrane potential dye fluorescence; stronger effect = higher value; B-score at 10 µM; hit rate 0.13% among 310,000; AID 2550;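 active means B-score of the integrated fluorescence ratio above library mean plus 3 SD, and starting fluorescence ratio within library mean plus 5 SD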;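 further: higher score means more depolarization so channel activation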
# TRPC4 potent: allosterically enhances the mouse TRPC4 cation channel; hit rate 0.42% among 310,000; HEK293 TRPC4beta/mu-opioid, DAMGO EC20, Fluo-4 Ca2+ flux; stronger effect = higher value; Q9QUQ5; B-score at 10 µM;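 active means B-score of calcium response area above 5 SD of library B-scores, with initial fluorescence ratio within 5 SD of library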
# TRPC4 inh: blocks the mouse TRPC4 cation channel | AID 2247 | hit rate 0.39% among 300,000 | HEK293 TRPC4beta/mu-opioid, DAMGO-evoked Fluo4 calcium flux; stronger effect = lower value | B-score at 10 µM | Q9QUQ5;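 active means B-score over 3 SD under the library average, no early fluorescence shift, positive overall ratio signal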
#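 System: stable TRPC4beta/mu-opioid receptor HEK293 cells; Dosing: single-point compound dosing; Measured by: Fluo4 Ca2+ flux fluorescence; Read-out basis: per-well B score of integrated baseline-normalized Fluo4 ratio.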
# Numbers stand for hits; n = inactive. Rows were chosen to be rich in hits. Some 2.3% of all compounds tested hit in one or more screens of this group.
SMILES,TRPC4 agonist,TRPC6 inh,TRPC6 act,TRPC4 potent,TRPC4 inh
Cc1cc(Cl)ccc1C(=O)C1CCCN(C(=O)c2cscn2)C1 (stereo not given),n,n,n,n,n
COC1CCCN(Cc2c(C(=O)N3CCN(C4CCCCC4)CC3)nc3ccccn23)C1 (stereo not given),n,n,n,n,n
Oc1ccc(-c2csc(-c3cccnc3)n2)cc1O,n,n,n,n,n
O=C(Nc1ccccc1)C1=C[C@H](c2ccc3c(c2)OCO3)C[C@H](OCc2ccc(CO)cc2)O1,n,n,n,10,n
Cn1cc(CNCC2CCCO2)c(-c2ccc(Oc3ccccc3)cc2)n1 (stereo not given),n,n,n,n,-7
CCOC(=O)N1CCN(c2ncc(C(F)(F)F)cc2Cl)CC1,n,n,n,n,n
CCOc1cc(S(=O)(=O)NCc2ccccc2)c(OCC)cc1-n1cnnn1,n,n,n,n,n
CCCCN(C)CCNC(=O)C(NC(=O)C1CCC(C)CC1)C(C)C (stereo not given),52,n,n,n,n
CCOC(=O)C1(CCCc2ccccc2)CCN(S(C)(=O)=O)CC1,n,n,n,n,n
Cc1cc(Br)c(NC(=O)CN(C)CCOc2ccccc2)c(Br)c1,n,n,n,n,-6
COc1ccc(OC)c(S(=O)(=O)NCCc2csc(-c3cccnc3)n2)c1,n,n,n,n,n
Cc1ccc(Nc2ncc3c(n2)CC(C)(C)CC3=O)cc1,n,n,n,18,n
COc1ccc(NC(=O)c2sc3nc(N4CCOCC4)c4c(c3c2N)CC(C(C)C)OC4)c(OC)c1 (stereo not given),n,n,n,n,n
CC1(C)CC(=O)C(C=NCCN2CCN(C3CC(=O)N(c4ccc(F)cc4)C3=O)CC2)=C(O)C1 (stereo not given),n,n,n,n,n
NC(=O)N=Nc1c(O)[nH]c2c(Br)cc(Br)cc12,n,n,n,11,n
Cc1cc(-c2csc3ncnc(N4CCN(C)CC4)c23)cc(C)c1C,n,n,n,n,-7
CCC(=O)N/C(N)=N/c1nc(C)c2cc(OC)ccc2n1,n,n,n,n,-7
COc1ccc2[nH]c3c(c2c1)CCN1C(=O)N([C@@H](C)C(=O)NCc2ccco2)C(=O)[C@]31C,n,n,n,n,n
COc1ccc(CCN2C(=S)N(C)C(=O)C2CC(=O)Nc2ccc(F)cc2)cc1 (stereo not given),120,n,n,n,n
CC(C)(C)c1cc(-c2n[nH]c(=S)n2-c2ccc(Cl)cc2)n[nH]1,n,n,n,n,n
CC1(c2ccc(OC(F)F)cc2)NC(=O)N(CC(=O)Nc2ccc3c(c2)OCO3)C1=O (stereo not given),89,n,n,12,n
Cc1ccc2nc(N(CCN(C)C)C(=O)c3cc(Cl)sc3Cl)sc2c1,n,n,n,n,n
Cc1ccc(C)c(N(C(=O)c2snc(C(N)=O)c2N)C(C(=O)NCC2CCCO2)c2ccc(C)o2)c1 (stereo not given),n,n,n,n,-7
COc1ccc(C2CC(=O)N3CN(c4ccc(C)c(Cl)c4)CSC3=C2C#N)cc1OC (stereo not given),n,n,n,n,-6
NC1=NC[C@H](Cc2ccc(O)cc2)N1CC1CCCCC1,76,n,n,n,n
SMILES,TRPC4 agonist,TRPC6 inh,TRPC6 act,TRPC4 potent,TRPC4 inh
COc1cccc(CNS(=O)(=O)c2ccc3c(c2)oc(=O)n3C)c1,n,n,n,n,n
COc1ccc(C)cc1NCc1ccc([N+](=O)[O-])cc1,n,n,n,n,n
CC(C)Sc1nc2sc3c(c2c2nnc(SCC(=O)NCc4ccco4)n12)CCCC3,n,n,n,n,-7
C=CCOc1ccc(/C=C2\SC(=S)N(NS(=O)(=O)c3ccc(C)cc3)C2=O)cc1,n,n,n,12,n
CN(CCNS(=O)(=O)c1ccc2c(c1)oc(=O)n2C)Cc1ccccc1,n,n,n,19,n
CCOC(=O)c1c(NC(=O)c2ccccc2C)sc2c1CC(C)(C)OC2,n,n,n,11,n
CCc1ccc(N(CC(=O)NC2CCCCC2)C(=O)CCC(=O)Nc2ccccn2)cc1,n,n,n,n,n
C=Cc1ccc(Cn2nc(-c3ccc(C)cc3)ccc2=O)cc1,n,n,n,n,n
COCCSc1ccccc1C(=O)N1CCC(Cc2ccccc2)CC1,44,n,n,n,-7
O=C(CCc1nnc2n(Cc3ccccc3)c(=O)c3ccccc3n12)NCCN1CCOCC1,n,n,n,n,n
COc1ccc(C(=O)OCCN2CCCCC2)cc1,n,n,n,n,n
CCOC(=O)c1sc2nc(N3CCOCC3)c3c(c2c1N)CCN(C)C3,n,-6.98,n,n,n

# From PubChem BioAssay
